High-throughput results: PubChem BioAssay, several laboratories
Sampled rows, rich in hits. Any-hit rate of the full collection: about 2.4%.
Efa HMGR inh: inhibitors of E. faecalis class II HMGR, primary screen, biochemical, Enterococcus faecalis; AID 1066, 2008; inhibition, % at 10 µM; 190,000 tested, 0.41% active; purified E. faecalis HMGR, NADPH absorbance 340 nm kinetic; HMG-CoA reductase (Enterococcus faecalis, mvaE);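 active = inhibition above a set limit, the median over all tested compounds plus 3 SD, cut at about 9.5% in these data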;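 also: enzyme runs in reverse so mevalonate oxidation gives rising NADPH absorbance; 0% = complete reaction with DMSO and 100% = background rate lacking mevalonate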
MT stabilizer: microtubule stabilizers in HeLa cells, primary screen, imaging, high-content imaging. HeLa tubulin immunostaining HCS, 24 h; share of cells brighter than vehicle mean+2SD. % tubulin-high responders, % at 10 µM. 200,000 tested, 0.83% active;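 active = plate Z-score above 3 for both tubulin-high and condensed-nucleus cell shares, with cell loss under 80%, at 10 µM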;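 also: anti alpha tubulin signal scored within the nucleus-defined area of each cell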
b-catenin transl: modulators of beta-catenin nuclear translocation, primary screen, imaging, HeLa cells, immunofluorescence, high-content; nuclear translocation activity, % at 5 µM; 190,000 tested, 0.3% active; AID 1665, 2009;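 active = nuclear translocation activity above 50% at 5 µM, with a well cell count of 50 or more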;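 also: per-cell ratio of nuclear to cytoplasmic median beta-catenin stain intensity; plate controls were DMSO negative control for no effect and GSK-3 inhibitor IX positive control for full effect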
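Read-out: Nuclear/cytoplasmic beta-catenin signal ratio, % activation | Assay system: Human HeLa cell line | Times: 24 h compound exposure at 37°C, 5% CO2 | Signal: Fluorescence imaging of beta-catenin antibody stain plus DAPI | Dosing: 5 µM primary, 0.02–20 µM confirmation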
Tb hexokinase: Trypanosoma brucei hexokinase 1 inhibitors, primary screen, biochemical, G6PDH-coupled NADH absorbance, MLSCN library; hexokinase 1 [Trypanosoma brucei]; recombinant TbHK1, G6PDH-coupled NADH A340; inhibition, % at 10 µM; 220,000 tested, 0.11% active;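 active = inhibition of 50% or more in the single-dose primary screen; inactive = inhibition below 50%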
PGE2 EP2 inh: human EP2 receptor antagonists, primary screen, TR-FRET cAMP, C6 glioma cells | AID 1422, 2008 | C6 glioma cells expressing human EP2; cells stimulated with saturating PGE2 | 260,000 tested, 0.52% active | Prostaglandin E2 receptor EP2 subtype (Homo sapiens), P43116 | inhibition, % at 25 µM;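 active = percent inhibition above 40 after rounding to a whole number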;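 also: rat C6 glioma host cells with rolipram phosphodiesterase inhibitor present; the protocol text gives 20 µM as final concentration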
Target sequence (P43116 whole entry, looked up): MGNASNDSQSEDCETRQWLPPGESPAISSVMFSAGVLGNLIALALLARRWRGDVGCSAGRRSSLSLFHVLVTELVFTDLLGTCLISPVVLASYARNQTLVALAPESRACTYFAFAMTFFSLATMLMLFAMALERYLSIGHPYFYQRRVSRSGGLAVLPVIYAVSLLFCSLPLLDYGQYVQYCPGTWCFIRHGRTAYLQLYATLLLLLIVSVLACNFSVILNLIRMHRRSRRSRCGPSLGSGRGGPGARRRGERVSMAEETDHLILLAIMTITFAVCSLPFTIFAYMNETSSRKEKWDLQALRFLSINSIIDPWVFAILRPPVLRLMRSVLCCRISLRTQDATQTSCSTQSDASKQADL
EP2 mod: EP2 receptor modulators, cAMP readout, primary screen, cell-based, HTRF cAMP, PGE2 stimulation; Prostaglandin E2 receptor EP2 subtype (Homo sapiens), P43116; EP2-expressing cells, cAMP HTRF FRET, PGE2 co-stimulation; induction, % at 25 µM; 260,000 tested, 0.83% active; AID 940, 2007;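 active = compounds whose cAMP rise, as percent of the full-agonist control response, exceeds 60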;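 also: rat C6 glioma line stably carrying human EP2 under a CMV promoter; the protocol text gives 20 µM as final concentration; 100% = response of wells given 1 µM PGE2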
* = called active by the depositor.

Screening C/C(N[O-])=C(\C)[N+]([O-])=[Cu].C/C(N[O-])=C(\C)[N+]([O-])=[Cu].CC(=N\[O-])/C(C)=N/[O-].CC(=N\[O-])/C(C)=N/[O-] returned PGE2 EP2 inh 55.8* and EP2 mod -15.8.
O=C(O)Cn1cnc2c(oc3ccccc32)c1=O was read as b-catenin transl -4.6, Tb hexokinase 0.0, PGE2 EP2 inh 7.5 and EP2 mod -7.3.
`Cc1ccc(CN(CCCN2CCOCC2)Cc2ccccc2O)o1` gave PGE2 EP2 inh 4.5 and EP2 mod -5.3.
O=C(Nc1ccc(Br)cc1)c1csc(-c2ccncc2)n1 was read as Efa HMGR inh -0.3, MT stabilizer 2.6, b-catenin transl -0.5, Tb hexokinase -1.0, PGE2 EP2 inh 174.3* and EP2 mod -19.6.
CC(C)c1csc(CN2CCCC(CCC(=O)NCc3ccccc3F)C2)n1 (stereo not given) was read as Efa HMGR inh -6.9, MT stabilizer 24.9*, b-catenin transl 2.8, Tb hexokinase 9.1, PGE2 EP2 inh 5.7 and EP2 mod -15.2.
Screening CCc1nnc(NC(=O)CSc2nc3cc(C)c(C)cc3cc2CC)s1 returned PGE2 EP2 inh 19.8 and EP2 mod 68.7*.
For O=C(NC1CCCC1)C(c1ccccc1)N(Cc1ccco1)C(=O)Cc1cccs1 (stereo not given) the results were Efa HMGR inh -4.5, MT stabilizer 2.2, b-catenin transl 0.0, Tb hexokinase 3.1, PGE2 EP2 inh 10.7 and EP2 mod 54.7.
Screening C=CCNC(=S)NNC(=O)C(CCCC)CC(O)COCC(C)C (stereo not given) returned b-catenin transl -0.5, Tb hexokinase 0.5, PGE2 EP2 inh 120.0* and EP2 mod -1.9.
COc1ccc(NC(=O)c2cncc(Br)c2)c(S(=O)(=O)N2CCOCC2)c1 was read as Efa HMGR inh 11.4*, MT stabilizer 1.4, b-catenin transl -6.9, Tb hexokinase -6.4, PGE2 EP2 inh 12.3 and EP2 mod -23.4.
`CCn1c(SCC(=O)Nc2ccc(NC(C)=O)cc2)nnc1-c1ccco1` gave PGE2 EP2 inh 13.1 and EP2 mod -10.2.
For O=c1cc(N2CCCCC2)c(-c2ccccc2)nn1Cc1ccc(Cl)cc1Cl the results were Efa HMGR inh -3.6, MT stabilizer 2.1, Tb hexokinase 11.3, PGE2 EP2 inh 8.5 and EP2 mod 60.4.
Screening Cc1ccc(NC(=O)c2nc3ncccn3n2)cc1C returned PGE2 EP2 inh 10.8 and EP2 mod -17.8.
For Cc1ccc(NC(=O)CCc2ccc(S(=O)(=O)N3CCOCC3)cc2)c(C)c1 the results were Efa HMGR inh 14.9*, MT stabilizer 2.0, Tb hexokinase -1.5, PGE2 EP2 inh 4.8 and EP2 mod 1.1.
`C/C(CCN1CCCCc2nc(C)c(C)cc21)=N\O[C@H](C)c1cn([C@H](CO)Cc2ccccc2)nn1` gave Efa HMGR inh 11.6*, MT stabilizer 3.7, b-catenin transl -2.3, Tb hexokinase -5.7 and EP2 mod -10.8.
For CCCNC(=O)NC(=O)COC(=O)c1ccc(S(=O)(=O)N(C)c2ccccc2OC)cc1 the results were Efa HMGR inh -3.3, MT stabilizer 15.2*, b-catenin transl -2.7, Tb hexokinase 1.3, PGE2 EP2 inh 11.3 and EP2 mod -39.0.
For COc1ccc(NC(=O)N(CCCN2CCOCC2)Cc2cc3cccc(C)c3[nH]c2=O)cc1 the results were PGE2 EP2 inh 7.3 and EP2 mod -21.6.
Screening COc1ccc(N2CCN(C(=O)C3CCC(Cn4c(=S)[nH]c5ccccc5c4=O)CC3)CC2)cc1 (stereo not given) returned Efa HMGR inh 21.6*, MT stabilizer 4.5, b-catenin transl -0.1, Tb hexokinase -8.8, PGE2 EP2 inh 7.8 and EP2 mod 12.7.
For CCC(C)C(=O)Nc1nnc(SCC(=O)N2CCc3ccccc32)s1 (stereo not given) the results were PGE2 EP2 inh 6.9 and EP2 mod -27.4.
For O=C(N/N=C/c1ccc(Cl)cc1Cl)c1n[nH]c2c1CCCC2 the results were Efa HMGR inh -4.3, MT stabilizer 21.5*, b-catenin transl 19.8, Tb hexokinase -18.5, PGE2 EP2 inh 2.7 and EP2 mod 0.6.
`CCCCCn1c(Sc2nc3ccccc3s2)nc2c1c(=O)[nH]c(=O)n2C` gave Efa HMGR inh -2.2, MT stabilizer 1.9, b-catenin transl -2.9, Tb hexokinase -2.9, PGE2 EP2 inh 7.2 and EP2 mod 62.9*.
Cn1c(=O)c2ncn(CC#N)c2n(C)c1=O was read as PGE2 EP2 inh 2.6 and EP2 mod 4.7.
O=C(Nc1ccc2c(c1)OCO2)c1ccc(N2CCCC2)c([N+](=O)[O-])c1 was read as Efa HMGR inh 1.6, MT stabilizer 6.5, b-catenin transl 0.4, Tb hexokinase -9.6, PGE2 EP2 inh 5.0 and EP2 mod -0.2.
For CCNc1ccc(C(=O)OCC)cc1NC(=O)c1cccc(N(C)C)c1 the results were Efa HMGR inh -4.0, MT stabilizer 37.8*, b-catenin transl 26.5, Tb hexokinase -0.6, PGE2 EP2 inh 7.8 and EP2 mod 1.1.
Screening Cc1ccc(Oc2ccc(C(=O)NCc3ccncc3)cc2)cc1 returned Efa HMGR inh -1.4, MT stabilizer 4.4, b-catenin transl -1.1, Tb hexokinase 0.8, PGE2 EP2 inh -0.5 and EP2 mod -35.5.
Screening O=C(COc1ccccc1)Nc1ccccc1N1CCN(c2ccc(F)cc2)CC1 returned Efa HMGR inh -1.7, MT stabilizer 5.7, b-catenin transl -7.5, Tb hexokinase 9.3, PGE2 EP2 inh 15.7 and EP2 mod 35.5.
Screening CCSc1nnc(NC(=O)c2cccc(OCc3c(C)noc3C)c2)s1 returned Efa HMGR inh -5.9, MT stabilizer 3.0, b-catenin transl 5.1, Tb hexokinase -7.0, PGE2 EP2 inh 5.2 and EP2 mod 14.8.
For CCOc1ccccc1NC(=O)CN1CCC(n2nnc3cc(C(F)(F)F)ccc32)CC1 the results were PGE2 EP2 inh 3.9 and EP2 mod 16.6.
For CCOc1ccccc1NC(=O)CSc1ncnc2sc3c(c12)CCC(C)C3 (stereo not given) the results were PGE2 EP2 inh 15.8 and EP2 mod 65.3*.
Screening CCOc1ccc2cc(C#N)c(SCC(=O)Nc3nnc(CC)s3)nc2c1 returned PGE2 EP2 inh 22.0 and EP2 mod 73.1*.
Screening O=C(Cc1ccc(Cl)c(Cl)c1)N1CCn2c(nnc2C2CC2)C1 returned EP2 mod 6.2.
Screening COc1ccc(OC)c(C2NC(=O)NC(C)=C2C(=O)OC(C)(C)C)c1 (stereo not given) returned PGE2 EP2 inh 11.8 and EP2 mod -73.9.
`Cc1n[nH]c(C)c1Sc1ccccc1N=Cc1cc(Cl)cc([N+](=O)[O-])c1O` gave Efa HMGR inh 0.5, MT stabilizer 4.3, Tb hexokinase 6.4, PGE2 EP2 inh 9.0 and EP2 mod 20.6.
